“Also recorded” adds a separate entry of the source. Marks after values point to notes of the source that are not given here.
Experiments:
S. aureus ATCC29213 = test: MIC by microdilution, S. aureus ATCC29213; format: cell-based, Staphylococcus aureus; settings: for increase in MIC with added bovine serum albumin: S. aureus ATCC29213; for antibacterial activity, active / inactive / antibacterial activity in words: by MIC with S. aureus ATCC29213
allosteric site of PBP2a = settings: read-out: Kd for binding to the allosteric site of PBP2a; ref [23]; cited from earlier work
[1] = mice, 10 mg/kg iv; ref Bouley [25]; cited from earlier work
MRSA strain NRS70 = test: Time-kill assays; format: cell-based, Staphylococcus aureus; settings: NRS70, 0.5 to 16 × MIC
In short: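 Cultures of MRSA NRS70 were exposed to the test compound, with a no-antibiotic control tube. At 3, 6, 12 and 24 h, aliquots were plated on LB agar for colony counts, with a detection limit of >50 CFU/mL. A ≥3-log10 drop from the starting inoculum counted as bactericidal. Run in triplicate.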

[2] = plasma protein binding; ref [26]; cited from earlier work
Pharmacokinetics in mice = format: in vivo; settings: for clearance relative to hepatic blood flow: mice
[3] = tested on: S. haemolyticus ATCC 29970; test: MIC against Gram-positive organisms; format: cell-based; settings: Staphylococcus haemolyticus, ATCC29970, read-out: MIC S. haemolyticus ATCC 29970

In the case of `N#Cc1ccc(CSc2nc3ccccc3c(=O)n2-c2cccc(C(=O)O)c2)cc1` [compound 125], the “increase in MIC with added bovine serum albumin” value (“increase in MIC” for short) (S. aureus ATCC29213) is reported as ≤ 4 fold.

In the case of `N#Cc1ccc(/C=C/c2nc3ccccc3c(=O)n2-c2cc(O)cc(C(=O)O)c2)cc1` [compound 77], the “antibacterial activity, active / inactive” value (S. aureus ATCC29213) is reported as “inactive”.

In the case of `CCN1CCN(C(=O)N[C@@H](C(=O)N[C@@H]2C(=O)N3[C@@H]2SC(C)(C)[C@@H]3C(=O)O)c2ccccc2)C(=O)C1=O` [piperacillin], the Kd (allosteric site of PBP2a) is listed as 400 µM.

With `N#Cc1ccc(/C=C/c2nc3ccccc3c(=O)n2-c2cccc(NC(=O)NCc3cnc[nH]3)c2)cc1` [compound 92] the “antibacterial activity in words” value (S. aureus ATCC29213) was “detrimental to the activity”.

With `O=C(O)c1cccc(-n2c(CCc3ccc(F)cc3)nc3ccccc3c2=O)c1` [compound 115] the “increase in MIC” value (S. aureus ATCC29213) was ≤ 4 fold.

With `N#Cc1ccc(/C=C/c2nc3ccccc3c(=O)n2-c2cccc(N)c2)cc1` [compound 111] the “antibacterial activity in words” value (S. aureus ATCC29213) was “potent activity”.

In the case of `Cc1ccc(C(=O)O)cc1-n1c(/C=C/c2ccc(C#N)cc2)nc2ccccc2c1=O` [compound 75], the “antibacterial activity in words” value (S. aureus ATCC29213) is reported as “retained acceptable MIC values” and the “antibacterial activity, active / inactive” value (S. aureus ATCC29213) is reported as “active”.

In the case of `N#Cc1ccc(/C=C/c2nc3ccccc3c(=O)n2-c2cccc(C(=O)O)c2O)cc1` [compound 81], the “antibacterial activity in words” value (S. aureus ATCC29213) is reported as “loss of antibacterial property”.

In the case of `O=C(O)c1cccc(-n2c(/C=C/c3ccc(I)cc3)nc3ccccc3c2=O)c1` [compound 59], the “antibacterial activity, active / inactive” value (S. aureus ATCC29213) is reported as “active”.

For `N#Cc1ccc(/C=C/c2nc3ccccc3c(=O)n2-c2cc(C(=O)O)ccc2C(F)(F)F)cc1` [compound 76], the “antibacterial activity in words” value (S. aureus ATCC29213) was “loss of antibacterial property” and the “antibacterial activity, active / inactive” value (S. aureus ATCC29213) was “inactive”.

In the case of `N#Cc1ccc(/C=C/c2nc3ccccc3c(=O)n2-c2cccc(CNC(=O)C(F)(F)F)c2)cc1` [compound 99], the “antibacterial activity, active / inactive” value (S. aureus ATCC29213) is reported as “active”.

In the case of `CC(=O)NS(=O)(=O)c1cccc(-n2c(/C=C/c3ccc(C#N)cc3)nc3ccccc3c2=O)c1` [compound 95], the “antibacterial activity, active / inactive” value (S. aureus ATCC29213) is reported as “active”.

For `O=C(O)c1cccc(-n2c(/C=C/C3CC3)nc3ccccc3c2=O)c1` [compound 48], the “antibacterial activity in words” value (S. aureus ATCC29213) was “loss of activity”.

For `N#Cc1ccc(/C=C/c2nc3ccccc3c(=O)n2-c2cccc(C(=O)O)c2)cc1` [compound 1, (E)-3-(3-Carboxyphenyl)-2-(4-cyanostyryl)quinazolin-4(3H)-one], the CL [1] is listed as 6.9 mL/min/kg, the “increase in MIC” value (S. aureus ATCC29213) is listed as ≤ 4 fold and the “antibacterial activity in words” value (S. aureus ATCC29213) is listed as “potent activity”. The “time-kill behaviour of compound alone” value (MRSA strain NRS70) was “bacteriostatic”.

In the case of `O=C(O)c1cccc(-n2c(/C=C/c3ccc(Cl)cc3)nc3ccccc3c2=O)c1` [compound 58], the “increase in MIC” value (S. aureus ATCC29213) is reported as ≤ 4 fold and the “antibacterial activity, active / inactive” value (S. aureus ATCC29213) is reported as “active”.

In the case of `C#Cc1ccc(/C=C/c2nc3ccccc3c(=O)n2-c2cccc(C(=O)O)c2)cc1` [compound 57], the PPB [2] is given as 99.6 ± 0.04^h % and the “antibacterial activity, active / inactive” value (S. aureus ATCC29213) is given as “active”.

With `N#Cc1ccc(/C=C/c2nc3ccccc3c(=O)n2-c2cc(C(=O)O)ccn2)cc1` [compound 84] the “antibacterial activity in words” value (S. aureus ATCC29213) was “loss of antibacterial property; also recorded: loss of activity”.

In the case of `N#Cc1ccc(/C=C/c2nc3ccccc3c(=O)n2-c2cc(C(=O)O)ccc2Cl)cc1` [compound 74], the “antibacterial activity in words” value (S. aureus ATCC29213) is reported as “retained acceptable MIC values” and the “antibacterial activity, active / inactive” value (S. aureus ATCC29213) is reported as “active”.

For `N#Cc1ccc(/C=C/c2nc3ccccc3c(=O)n2-c2cccc(NC(=O)NCCc3cnc[nH]3)c2)cc1` [compound 93], the “antibacterial activity in words” value (S. aureus ATCC29213) was “detrimental to the activity”.

With `N#Cc1ccc(/C=C/c2nc3ccccc3c(=O)n2-c2cccc(S(N)(=O)=O)c2)cc1` [compound 94] the “increase in MIC” value (S. aureus ATCC29213) was ≤ 4 fold, the “antibacterial activity, active / inactive” value (S. aureus ATCC29213) was “active” and the “clearance relative to hepatic blood flow” value (Pharmacokinetics in mice; 5 mg/kg iv) was > 10%.

For `COc1ccc(C(=O)O)cc1-n1c(/C=C/c2ccc(C#N)cc2)nc2ccccc2c1=O` [compound 79], the “antibacterial activity in words” value (S. aureus ATCC29213) was “loss of antibacterial property”.

In the case of `N#Cc1ccc(/C=C/c2nc3ccccc3c(=O)n2-c2cccc(C(=O)O)n2)cc1` [compound 83], the “antibacterial activity in words” value (S. aureus ATCC29213) is reported as “loss of antibacterial property; also recorded: loss of activity”.

For `C#Cc1ccc(/C=C/c2nc3ccccc3c(=O)n2-c2cccc(S(N)(=O)=O)c2)cc1` [compound 113], the “clearance relative to hepatic blood flow” value (Pharmacokinetics in mice; 5 mg/kg iv) was > 10%.

In the case of `N#Cc1ccc(/C=C/c2nc3ccccc3c(=O)n2-c2cccc(NC(=O)C(F)(F)F)c2)cc1` [compound 88], the “antibacterial activity, active / inactive” value (S. aureus ATCC29213) is reported as “active”.

For `N#Cc1ccc(/C=C/c2nc3ccccc3c(=O)n2-c2cc(C(=O)O)ccc2O)cc1` [compound 78], the “antibacterial activity in words” value (S. aureus ATCC29213) was “loss of antibacterial property” and the “antibacterial activity, active / inactive” value (S. aureus ATCC29213) was “inactive”.

With `N#Cc1ccc(/C=C/c2nc3ccccc3c(=O)n2-c2cc(C(=O)O)ccc2F)cc1` [compound 73, (E)-3-(5-Carboxy-2-fluorophenyl)-2-(4-cyanostyryl)-quinazolin-4(3H)-one] the “increase in MIC” value (S. aureus ATCC29213) was ≤ 4 fold, the “antibacterial activity, active / inactive” value (S. aureus ATCC29213) was “active” and the MIC [3] was ≤ 4 µg/mL. For the same molecule, the “time-kill behaviour of compound alone” value (MRSA strain NRS70) was “bacteriostatic”, the clearance (Pharmacokinetics in mice; female, ICR, mouse, plasma, iv, 10 mg/kg) was 7.7 mL/min/kg and the “clearance relative to hepatic blood flow” value (Pharmacokinetics in mice; 10 mg/kg iv) was < 10%.
